Test results taken from ChEMBL document CHEMBL1132976, “Biarylcarbamoylindolines are novel and selective 5-HT(2C) receptor inverse agonists: identification of 5-methyl-1-[[2-[(2-methyl-3-pyridyl)oxy]- 5-pyridyl]carbamoyl]-6-trifluoromethylindoline (SB-243213) as a potential antidepressant/anxiolytic agent” (J Med Chem, 2000).

How the values were obtained:
[1] = biological target: 5-hydroxytryptamine receptor 2A (Homo sapiens, UniProt P28223); assay: Binding affinity towards human cloned 5-hydroxytryptamine receptor 2A in HEK293 cells, using [3H]ketanserin as radioligand.; format: cell-based
5-hydroxytryptamine receptor 2A, sequence (P28223 whole entry): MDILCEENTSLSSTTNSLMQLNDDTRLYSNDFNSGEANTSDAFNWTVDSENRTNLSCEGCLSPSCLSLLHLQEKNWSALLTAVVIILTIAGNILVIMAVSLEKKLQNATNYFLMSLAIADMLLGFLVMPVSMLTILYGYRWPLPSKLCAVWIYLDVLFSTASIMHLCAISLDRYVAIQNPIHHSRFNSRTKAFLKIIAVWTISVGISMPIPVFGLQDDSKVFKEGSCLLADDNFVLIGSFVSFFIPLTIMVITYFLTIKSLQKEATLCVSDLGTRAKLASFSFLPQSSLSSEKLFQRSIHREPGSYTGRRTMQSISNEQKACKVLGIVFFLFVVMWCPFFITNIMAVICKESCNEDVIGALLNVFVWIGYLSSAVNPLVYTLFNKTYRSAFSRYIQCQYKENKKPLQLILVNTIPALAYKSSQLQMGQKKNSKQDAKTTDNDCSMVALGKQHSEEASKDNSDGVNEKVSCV
Procedure, shortened: (§1)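 Competition binding at human cloned receptors expressed in HEK 293 cells. Radioligands: [3H]ketanserin for 5-HT2A, [3H]5-HT for 5-HT2B, [3H]mesulergine for 5-HT2C. Values are pKi, given as the mean of at least two determinations, each within 0.2 log unit of the mean.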

[2] = biological target: T1, 5-hydroxytryptamine receptor 2C (Homo sapiens, UniProt P28335); assay: Binding affinity towards human cloned 5-hydroxytryptamine receptor 2C in HEK293 cells, using [3H]mesulergine as radioligand.; format: cell-based; procedure, shortened: as §1
T1 sequence (P28335 whole entry): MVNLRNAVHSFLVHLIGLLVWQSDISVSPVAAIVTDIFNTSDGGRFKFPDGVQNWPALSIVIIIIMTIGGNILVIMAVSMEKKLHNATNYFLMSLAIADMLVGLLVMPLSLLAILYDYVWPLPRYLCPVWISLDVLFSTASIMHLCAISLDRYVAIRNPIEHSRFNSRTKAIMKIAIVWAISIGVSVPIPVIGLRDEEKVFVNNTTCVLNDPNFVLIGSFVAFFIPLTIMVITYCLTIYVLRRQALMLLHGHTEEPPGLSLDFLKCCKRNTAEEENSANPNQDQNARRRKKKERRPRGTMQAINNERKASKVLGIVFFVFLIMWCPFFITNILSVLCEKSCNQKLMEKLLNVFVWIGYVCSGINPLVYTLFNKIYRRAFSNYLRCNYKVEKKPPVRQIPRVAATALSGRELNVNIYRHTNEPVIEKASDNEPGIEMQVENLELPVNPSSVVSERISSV

[3] = biological target: T2, 5-hydroxytryptamine receptor 2B (Homo sapiens, UniProt P41595); assay: Displacement of [3H]5-HT from human 5-hydroxytryptamine 2B receptor expressed in HEK293 cells; format: cell-based; procedure, shortened: as §1
T2 sequence (P41595 whole entry): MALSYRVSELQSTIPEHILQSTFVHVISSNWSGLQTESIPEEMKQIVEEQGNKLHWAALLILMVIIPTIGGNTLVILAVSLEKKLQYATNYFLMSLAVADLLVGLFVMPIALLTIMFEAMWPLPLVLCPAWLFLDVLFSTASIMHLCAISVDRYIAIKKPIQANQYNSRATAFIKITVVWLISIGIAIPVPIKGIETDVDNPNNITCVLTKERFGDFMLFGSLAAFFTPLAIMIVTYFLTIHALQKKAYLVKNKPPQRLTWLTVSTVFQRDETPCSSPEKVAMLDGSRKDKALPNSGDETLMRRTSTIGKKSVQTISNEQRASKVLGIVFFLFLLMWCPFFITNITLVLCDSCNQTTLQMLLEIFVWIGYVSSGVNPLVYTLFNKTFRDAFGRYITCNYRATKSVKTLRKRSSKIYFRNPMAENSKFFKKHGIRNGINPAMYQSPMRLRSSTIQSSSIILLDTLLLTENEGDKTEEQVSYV

[4] = biological target: T3, Cytochrome P450 1A2 (Homo sapiens, UniProt P05177); assay: Inhibition of heterologously expressed human cytochrome P450 1A2.; format: ADME
T3 sequence (P05177 whole entry): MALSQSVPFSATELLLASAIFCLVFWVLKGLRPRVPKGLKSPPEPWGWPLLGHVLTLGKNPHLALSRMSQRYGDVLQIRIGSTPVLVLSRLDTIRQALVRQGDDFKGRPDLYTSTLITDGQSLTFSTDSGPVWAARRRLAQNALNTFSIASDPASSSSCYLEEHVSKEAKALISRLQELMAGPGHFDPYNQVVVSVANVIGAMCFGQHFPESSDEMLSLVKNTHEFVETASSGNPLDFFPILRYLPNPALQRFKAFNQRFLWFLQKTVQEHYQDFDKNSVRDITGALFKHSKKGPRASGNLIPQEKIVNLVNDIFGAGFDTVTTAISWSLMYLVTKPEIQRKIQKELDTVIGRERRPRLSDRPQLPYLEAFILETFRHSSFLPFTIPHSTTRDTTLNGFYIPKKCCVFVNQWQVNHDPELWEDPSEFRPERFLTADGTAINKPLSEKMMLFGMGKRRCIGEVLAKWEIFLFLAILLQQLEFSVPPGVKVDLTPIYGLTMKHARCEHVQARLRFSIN
Procedure, shortened: (§2)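 Heterologously expressed human CYP1A2 in an isoform-selective assay. Substrate: caffeine N3-demethylation at 500 µM, at the substrate Km.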

[5] = biological target: T4, Serotonin 2 receptors; 5-HT2a & 5-HT2c (Homo sapiens) (UniProt P28223+P28335); assay: Selectivity index determined from binding affinities of 5-HT2C and 5-HT2A.; format: protein assay
T4 sequence (P28223 whole entry, looked up, one chain of several): as the sequence (P28223 whole entry) above

[6] = biological target: T5, Serotonin receptor (2b and 2c) (Homo sapiens) (UniProt P41595+P28335); assay: Selectivity index determined from the binding affinities of 5-HT2C and 5-HT2B.; format: protein assay
[7] = biological target: T2, 5-hydroxytryptamine receptor 2B; assay: Binding affinities towards human cloned 5-hydroxytryptamine 2B receptor in HEK293 cells using [3H]5-HT as radioligand.; format: cell-based; procedure, shortened: as §1
[8] = system: Rattus norvegicus; assay: Dose required to reverse mCPP induced hypolocomotion in rat after oral administration.; format: functional; conditions: read-out: ID50 (the source's name)
Procedure, shortened: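 Rat hypolocomotion model. The test compound was given orally, and mCPP was given at 7 mg/kg ip 30 min before the test. ID50 (mg/kg po) is the dose that reverses mCPP-induced hypolocomotion by 50%.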

[9] = biological target: T4, Serotonin 2 receptors; 5-HT2a & 5-HT2c (Homo sapiens); assay: Selectivity index for binding affinities for 5-HT2C and 5-HT2A receptors; format: protein assay
[10] = biological target: T5, Serotonin receptor (2b and 2c) (Homo sapiens); assay: Selectivity index for binding affinities for 5-HT2C and 5-HT2B receptors; format: protein assay
[11] = biological target: Cytochrome P450 2C9 (Homo sapiens, UniProt P11712); assay: Inhibition of heterologously expressed human cytochrome P450 2C9; format: ADME
Cytochrome P450 2C9, sequence (P11712 whole entry): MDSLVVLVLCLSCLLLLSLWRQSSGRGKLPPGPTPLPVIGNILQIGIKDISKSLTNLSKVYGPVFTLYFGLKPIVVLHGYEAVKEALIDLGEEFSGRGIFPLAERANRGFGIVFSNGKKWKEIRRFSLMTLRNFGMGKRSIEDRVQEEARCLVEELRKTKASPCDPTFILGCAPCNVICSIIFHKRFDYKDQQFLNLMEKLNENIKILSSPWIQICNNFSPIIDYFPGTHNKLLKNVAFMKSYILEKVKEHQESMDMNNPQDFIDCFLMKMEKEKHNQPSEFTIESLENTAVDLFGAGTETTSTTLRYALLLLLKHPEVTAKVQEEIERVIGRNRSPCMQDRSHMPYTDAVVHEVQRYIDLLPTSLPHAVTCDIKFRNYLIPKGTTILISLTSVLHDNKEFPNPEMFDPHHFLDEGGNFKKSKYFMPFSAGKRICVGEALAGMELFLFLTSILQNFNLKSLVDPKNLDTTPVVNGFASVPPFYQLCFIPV

[12] = biological target: Cytochrome P450 2D6 (Homo sapiens, UniProt P10635); assay: Inhibition of heterologously expressed human cytochrome P450 2D6; format: ADME
Cytochrome P450 2D6, sequence (P10635 whole entry): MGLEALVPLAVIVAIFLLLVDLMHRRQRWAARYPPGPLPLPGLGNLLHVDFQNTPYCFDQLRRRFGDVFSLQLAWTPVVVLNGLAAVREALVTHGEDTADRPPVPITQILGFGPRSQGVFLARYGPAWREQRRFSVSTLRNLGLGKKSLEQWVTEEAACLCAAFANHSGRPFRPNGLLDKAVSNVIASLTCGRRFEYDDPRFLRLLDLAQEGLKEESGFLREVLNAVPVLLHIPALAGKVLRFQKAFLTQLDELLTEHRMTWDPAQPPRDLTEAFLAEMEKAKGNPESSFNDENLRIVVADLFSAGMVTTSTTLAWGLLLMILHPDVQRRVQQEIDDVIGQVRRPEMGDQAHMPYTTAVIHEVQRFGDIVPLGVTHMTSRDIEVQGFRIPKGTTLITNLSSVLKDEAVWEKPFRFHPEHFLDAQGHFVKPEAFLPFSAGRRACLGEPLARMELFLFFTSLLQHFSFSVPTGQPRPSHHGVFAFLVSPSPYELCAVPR

[13] = biological target: Cytochrome P450 2C19 (Homo sapiens, UniProt P33261); assay: Inhibition of heterologously expressed human cytochrome P450 2C19; format: ADME
Cytochrome P450 2C19, sequence (P33261 whole entry): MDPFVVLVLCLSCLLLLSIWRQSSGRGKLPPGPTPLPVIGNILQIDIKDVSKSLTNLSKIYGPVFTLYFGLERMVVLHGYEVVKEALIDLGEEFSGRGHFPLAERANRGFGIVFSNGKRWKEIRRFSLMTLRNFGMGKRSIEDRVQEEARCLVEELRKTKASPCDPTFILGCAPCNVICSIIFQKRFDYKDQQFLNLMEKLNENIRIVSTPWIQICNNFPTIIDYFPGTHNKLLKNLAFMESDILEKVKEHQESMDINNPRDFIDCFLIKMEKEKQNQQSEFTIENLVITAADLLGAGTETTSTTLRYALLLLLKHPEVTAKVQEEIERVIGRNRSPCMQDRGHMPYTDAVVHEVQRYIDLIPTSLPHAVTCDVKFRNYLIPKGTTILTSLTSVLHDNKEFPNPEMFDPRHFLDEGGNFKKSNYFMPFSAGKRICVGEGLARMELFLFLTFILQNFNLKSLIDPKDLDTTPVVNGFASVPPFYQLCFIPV

[14] = biological target: Cytochrome P450 3A4 (Homo sapiens, UniProt P08684); assay: Inhibition of heterologously expressed human cytochrome P450 3A4; format: ADME
Cytochrome P450 3A4, sequence (P08684 whole entry): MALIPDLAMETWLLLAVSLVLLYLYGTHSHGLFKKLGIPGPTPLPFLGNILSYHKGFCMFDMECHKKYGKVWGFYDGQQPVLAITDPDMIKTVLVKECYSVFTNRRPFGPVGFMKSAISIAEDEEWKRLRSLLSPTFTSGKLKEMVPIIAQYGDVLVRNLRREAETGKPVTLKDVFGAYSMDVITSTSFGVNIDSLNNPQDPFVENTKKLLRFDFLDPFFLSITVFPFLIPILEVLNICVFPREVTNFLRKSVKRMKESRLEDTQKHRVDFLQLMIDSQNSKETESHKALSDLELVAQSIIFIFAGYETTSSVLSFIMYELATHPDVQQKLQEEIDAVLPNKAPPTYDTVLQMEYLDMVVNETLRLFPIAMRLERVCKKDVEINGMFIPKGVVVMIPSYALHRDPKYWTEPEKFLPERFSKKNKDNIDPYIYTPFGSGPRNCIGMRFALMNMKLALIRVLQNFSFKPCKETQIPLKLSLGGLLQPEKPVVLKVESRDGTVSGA

[15] = biological target: T3, Cytochrome P450 1A2; assay: Inhibition of heterologously expressed human cytochrome P450 1A2; format: ADME; procedure, shortened: as §2

| Compound | Ki [1] [nM] | Ki [2] [nM] | Ki [3] [nM] | Inhibition [4] [%] | Selectivity [5] | Selectivity [6] | Ki [7] [nM] | IC50 [4] [nM] | ED50 [8] [mg/kg] | Selectivity [9] | Selectivity [10] | IC50 [11] [nM] | IC50 [12] [nM] | IC50 [13] [nM] | IC50 [14] [nM] | Inhibition [15] [%] | IC50 [15] [nM] |
| --- | --- | --- | --- | --- | --- | --- | --- | --- | --- | --- | --- | --- | --- | --- | --- | --- | --- |
| COc1cc2c(cc1C(F)(F)F)N(C(=O)Nc1cncc(-c3cccnc3)c1)CC2 | 63.1 | 0.794 | 10 | 77 | 80 | 12 | – | – | – | – | – | – | – | – | – | – | – |
| COc1cc2c(cc1C(F)(F)F)N(C(=O)Nc1ccc(Oc3cccnc3C)nc1)CC2 | 794 | 0.631 | – | – | – | – | 50.1 | > 100000 | 2.8 | 1300 | 80 | – | – | – | – | – | – |
| CSc1cc2c(cc1C(F)(F)F)N(C(=O)Nc1cccc(-c3cccnc3)c1)CC2 | 79.4 | 1.58 | 7.94 | – | 50 | 5 | – | – | – | – | – | – | – | – | – | – | – |
| COc1cc2c(cc1C(F)(F)F)N(C(=O)Nc1cc(F)cc(-c3cccnc3)c1)CC2 | 126 | 1 | – | – | 130 | 10 | 10 | 28000 | 0.7 | – | – | 82000 | 21000 | > 100000 | 9000 | – | – |
| CSc1cc2c(cc1C(F)(F)F)N(C(=O)Nc1cccc(-c3ccncc3)c1)CC2 | 158 | 3.16 | 25.1 | – | 50 | 8 | – | – | – | – | – | – | – | – | – | – | – |
| COc1cc2c(cc1C(F)(F)F)N(C(=O)Nc1cncc(-c3cc(F)cc(F)c3)c1)CC2 | 1260 | 79.4 | 501 | – | 15 | 6 | – | – | – | – | – | – | – | – | – | – | – |
| Cc1cc2c(cc1Cl)N(C(=O)Nc1ccc(Oc3cccnc3C)nc1)CC2 [SB-242084] | – | – | – | – | – | – | – | – | – | 160 | 100 | – | – | > 100000 | – | – | – |
| COc1cc2c(cc1C(F)(F)F)N(C(=O)Nc1cncc(-c3ccncc3)c1)CC2 | 63.1 | 0.631 | 10 | – | 100 | 16 | – | 50000 | – | – | – | – | – | – | – | – | – |
| COc1cc2c(cc1C(F)(F)F)N(C(=O)Nc1cccc(-c3cccnc3C)c1)CC2 | 501 | 5.01 | – | – | 100 | 3 | 15.8 | – | > 10 | – | – | – | – | – | – | 2 | – |
| COc1cc2c(cc1C(F)(F)F)N(C(=O)Nc1ccc(C)c(-c3cnccc3C)c1)CC2 | > 6310 | 0.316 | – | – | > 20000 | 12 | 3.98 | > 100000 | 1.4 | – | – | – | – | – | – | – | – |
| Cc1cc2c(cc1C(F)(F)F)N(C(=O)Nc1ccc(Oc3cccnc3C)nc1)CC2 [SB-243213] | 158 | 1 | – | – | 160 | 100 | 100 | – | 0.7 | – | – | 23000 | > 100000 | > 100000 | > 100000 | – | > 100000 |
| COc1cc2c(cc1C(F)(F)F)N(C(=O)Nc1cncc(-c3ccc(F)cc3)c1)CC2 | 251 | 6.31 | 63.1 | – | 40 | – | – | – | 10 | – | – | – | – | – | – | – | – |
| CCc1cc(NC(=O)N2CCc3cc(OC)c(C(F)(F)F)cc32)cc(-c2cccnc2)c1 | 200 | 0.631 | – | – | 320 | 16 | 10 | 6000 | 1.2 | – | – | – | – | – | – | – | – |
| COc1cc2c(cc1C(F)(F)F)N(C(=O)Nc1cncc(-c3c(F)cccc3F)c1)CC2 | > 10000 | 25.1 | 100 | – | > 420 | 4 | – | – | – | – | – | – | – | – | – | – | – |
| COc1ccc(NC(=O)N2CCc3cc(OC)c(C(F)(F)F)cc32)cc1-c1cccnc1 | 200 | 0.501 | – | 3 | 400 | 30 | 15.8 | – | 1.2 | – | – | – | – | – | – | – | – |
| COc1cc2c(cc1C(F)(F)F)N(C(=O)Nc1cncc(-c3ccccc3)c1)CC2 | 1580 | 5.01 | 25.1 | – | 320 | 5 | – | 2600 | > 20 | – | – | – | – | – | – | – | – |
